Published values pooled from the literature.
Each line is one published result; the experiments were not run side by side.
Target: Vascular endothelial growth factor receptor 1 (FLT1, Homo sapiens, UniProt P17948)

Structure (SMILES) | test | conditions | quantity | result
CC(C)S(=O)(=O)c1ccc2nccc(Nc3ccc4sc(C5CCCC5)nc4c3)c2c1 | enzyme activity, inhibitor | 1 µM | activity vs control | 107%
CCCCC(=O)Nc1ccc(-c2ccc3ncn(CCC)c(=O)c3c2)cn1 | binding, competition with immobilised ligand | 0.5 µM | remaining binding | 98%
C1=C/COCc2cc(ccc2OCCN2CCCC2)Nc2nccc(n2)-c2cccc(c2)COC/1 | binding | 0.1 µM | remaining binding | 64%
O=C1C=C(Nc2ccc(OCc3cn(Cc4ccc(Cl)c(Cl)c4)nn3)cc2)C(=O)c2ccccc21 | enzyme activity, inhibitor, radiometric | 10 µM | inhibition | -38%
CO[C@@H]1[C@H](N(C)C(=O)c2ccccc2)C[C@H]2O[C@]1(C)n1c3ccccc3c3c4c(c5c6ccccc6n2c5c31)C(=O)NC4 | enzyme activity, inhibitor | 1 µM | inhibition | 57%
CN1CCN(C(=O)c2ccc(NC(=O)Nc3ccc(N(C)c4ccnc(Nc5ccc(CS(C)(=O)=O)cc5)n4)cc3)cc2)CC1 | binding, competition with immobilised ligand | 1 µM | remaining binding | 0.4%
C=CC(=O)N1CCC[C@@H](n2nc(-c3ccc(Oc4ccccc4)cc3)c3c(N)ncnc32)C1 | enzyme activity, inhibitor | 1 µM | inhibition | 33%
C[C@H]1CC[C@H](n2c3cnccc3c3cnc(Nc4ccc5c(n4)CCN(C(=O)CO)C5)nc32)CC1 | cell-free assay, competition with immobilised ligand | 1 µM | remaining binding | 93%
